The text below walks through data of PubChem BioAssay.

Test [1] in a line: inhibitors of TNFa-induced NFkB p65 translocation, primary screen, imaging, HUVEC, MLSMR starter and 10KST1 sets (AID 438;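 active means inhibition above 20% together with a positive visual image hit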;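 further: compound added about 3h40 before a 20 min TNFalpha stimulation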;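 on inhibition: signal is the nuclear over cytoplasmic p65 intensity ratio per well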). The note with it: HUVEC TNFa-induced p65 nuclear translocation; cell count: measured here: nuclei count (cytotoxicity indicator), at 2.08 µM; inhibition: at 2 µM, stronger effect = higher value, 0% TNFa-plus-vehicle, 100% no-TNFa wells.
Test [2] is described as follows: inhibitors of mutant huntingtin aggregation, primary screen, imaging, exon1htt(103Q)mCFP cells, high-content imaging (AID 483;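 active means visual image review flags a hit and inhibition of aggregation exceeds 20%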;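 further: compound exposure lasted 3 days before fixation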;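 on nuclei count: percent of the per-plate median nuclei count of sample wells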). The note with it: exon1htt(103Q)mCFP cell line, aggregate imaging, at 2 µM; inhibition of aggregation: stronger effect = higher value; nuclei count: measured here: cell count, toxicity.
Test [3] in a line: inhibitors of E-selectin induction by TNFa, primary screen, imaging, HUVEC, immunofluorescence, MLSMR starter and 10KST1 sets (AID 487;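 active means visually confirmed hit in the image check and inhibition above 20%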;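 on inhibition: signal is fraction of cell area covered by stained E-selectin grains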;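 on nuclei count: 100% = median nuclei count of all wells on the same plate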). The note with it: HUVEC TNFalpha-induced E-selectin immunofluorescence imaging, at 2 µM; inhibition: stronger effect = higher value; nuclei count: measured here: cell number, toxicity.
The target of test [4] is Voltage-gated potassium channel subunit beta-2 (Rattus norvegicus) (UniProt P62483). Briefly: KvBeta enzyme negative modulators, primary screen, biochemical, NADPH fluorescence (AID 622).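 Further: slope of raw intensity against log time taken from 70 to 1610 s.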 The note with it: recombinant KvBeta, 4-cyanobenzaldehyde reduction, at 10 µM, stronger effect = higher value.
Test [5] shares this target. As to the kind of experiment: KvBeta positive modulators, primary screen, biochemical, NADPH fluorescence (AID 623;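 active means NADPH fluorescence slope more negative than the mean of all samples by about 3 SD, 99.7% confidence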;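 further: fluorescence intensity change per second fitted from 20 to 320 s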). The note with it: Recombinant KvBeta, NADPH fluorescence decrease slope, 10 min; at 10 µM; stronger effect = lower value.
For test [6], the target named is Alpha-2C adrenergic receptor (Homo sapiens) (UniProt P18825). Briefly: modulators of alpha2C/GIRK thallium flux, primary screen, cell-based, HEK293 alpha2C/GIRK1/2 (AID 624;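 active means fluorescence slope after compound addition differing from the mean of all screened samples at 99.7% confidence, in either direction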;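 further: slope of fluorescence ratio to pre-addition baseline per second over 15 to 24 s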). The note with it: thallium flux BTC fluorescence, at 10 µM, actives lie on both sides.
Test [7] is described as follows: inhibitors of larval lipid processing in zebrafish, primary screen, whole organism, PED6 fluorescence, gall bladder and intestine (AID 686;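 active means a full or partial loss of lipid-probe fluorescence in the fish gall bladder, intestine or both, judged by eye; inactive means no fluorescence loss, or compound toxic to the fish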;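 further: larvae 5 to 7 days old with five fish per well; signal comes from phospholipase A2 cleavage of quenched PED6 carried via bile; overnight exposure to compound and PED6 before scoring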). The note with it: Zebrafish larvae PED6 lipid processing, fluorescence scoring; screened at 20 µM (by protocol). Put shortly:
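system = live zebrafish larvae aged 5-7 days, whole organism | probe or stimulus = ingested quenched lipid PED6 at 100 nM | doses = 20 µM single dose | timing = overnight exposure | detection = fluorescence microscopy with visual scoring of gall bladder and intestine | read-out = visual per-well fluorescence inhibition score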

The nature of test [8]: inhibitors of Sendai virus-induced IRF3 signaling, primary screen, TLR/RLR signaling modifier project, cell-based, Sendai virus stimulus, luciferase, 10K MLSCN set (AID 602276;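 active means inhibition at or above 50% at 10 µM; inactive means inhibition below 50%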;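 further: firefly luciferase from ISG56 promoter only with Renilla not read in this screen; 0% = Sendai virus plus DMSO and 100% = medium plus DMSO without virus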). The note with it: HEK293 RL24 IRF3 luciferase reporter, at 10 µM, stronger effect = higher value. In general terms: In a reporter assay the amount or activity of a reporter protein is the signal.
Test [9] can be described thus: inhibitors of poly I:C-induced TLR3 signaling, primary screen, cell-based, poly I:C stimulus, luciferase, 10K MLSCN set (AID 602277;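 active means inhibition of the reporter signal at or above 50%; inactive means inhibition below 50%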). The note with it: HEK293-TLR3 RL24 IRF3 luciferase reporter, at 10 µM, stronger effect = higher value.

Molecules are shown by their SMILES. Activity calls are given as the source filed them.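 How the source made its calls, unless noted: active means fluorescence slope higher than the sample average by over 3 SD (cut at about -0.22 in these data, passing the limit was not always enough); inactive means the rest.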

Voltage-gated potassium channel subunit beta-2 (Rattus norvegicus), sequence (P62483 whole entry, looked up): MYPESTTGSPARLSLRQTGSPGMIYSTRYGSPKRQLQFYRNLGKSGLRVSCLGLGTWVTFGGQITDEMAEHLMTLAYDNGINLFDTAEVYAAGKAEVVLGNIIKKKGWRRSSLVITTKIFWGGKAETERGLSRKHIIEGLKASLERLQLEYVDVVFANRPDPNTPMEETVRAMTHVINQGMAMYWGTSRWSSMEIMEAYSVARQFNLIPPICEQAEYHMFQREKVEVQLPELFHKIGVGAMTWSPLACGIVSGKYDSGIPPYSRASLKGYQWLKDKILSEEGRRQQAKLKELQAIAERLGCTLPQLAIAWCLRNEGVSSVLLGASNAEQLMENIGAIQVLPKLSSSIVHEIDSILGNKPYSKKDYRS
Alpha-2C adrenergic receptor (Homo sapiens), sequence (P18825 whole entry, looked up): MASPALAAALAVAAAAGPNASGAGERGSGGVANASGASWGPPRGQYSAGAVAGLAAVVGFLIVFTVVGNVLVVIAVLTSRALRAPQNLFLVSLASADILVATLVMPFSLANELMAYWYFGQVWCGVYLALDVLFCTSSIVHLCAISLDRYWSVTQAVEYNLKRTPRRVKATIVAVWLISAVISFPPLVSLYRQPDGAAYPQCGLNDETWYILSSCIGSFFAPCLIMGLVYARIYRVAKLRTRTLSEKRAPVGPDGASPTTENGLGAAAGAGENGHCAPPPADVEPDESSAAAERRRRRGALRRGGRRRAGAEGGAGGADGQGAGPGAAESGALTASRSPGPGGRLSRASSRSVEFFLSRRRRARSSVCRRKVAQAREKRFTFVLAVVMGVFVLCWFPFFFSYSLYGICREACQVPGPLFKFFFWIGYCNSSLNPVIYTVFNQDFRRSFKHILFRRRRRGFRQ

One may read the inhibition as the drop in the measured response relative to a control, in per cent. Consider `O=C(c1nn2cccnc2c1Cl)N1CCN(c2ccccc2)CC1`, for which the cell count in [1] is 344. In addition, the inhibition is 3.6% (inactive) in [1], -45.6% (inactive) in [3], 11.4% (inactive) in test [8] and 1.58% (inactive) in test [9]. The inhibition of aggregation in [2] was -7.7% (inactive). Further, the nuclei count in test [2] worked out at 80.1%; in test [3], 94.5%. The fluorescence slope in test [4] was -0.424 (inactive). The NADPH fluorescence slope in test [5] was -2.5e-05 (inactive). For the same compound, the slope in test [6] is 0.00475 (inactive). In test [7], the compound was classed as inactive.
Consider `COc1ccc(COC(=O)c2n[nH]c3ccccc23)cc1F`, for which the cell count in test [1] is 380. The inhibition in test [1] was 3.9% (inactive); in test [3] it was -1.8% (inactive); in test [8] it was -16.1% (inactive); in test [9] it was -49.8% (inactive). Besides, in test [2], the inhibition of aggregation was -16% (inactive). Besides, the nuclei count in test [2] is 125%; in test [3], 107%. In test [4], the fluorescence slope is -0.444 (inactive). The NADPH fluorescence slope in test [5] is -5.5e-05 (inactive). Moreover, the slope in test [6] was 0.00618 (inactive). Further, the call in [7] was inactive.
Turning to `Cc1cc(N2C(=O)CC(N3CCN(c4ccc(C(=O)c5cccs5)cc4)CC3)C2=O)no1` (stereo not given), the cell count in [1] turned out to be 654. Further, the inhibition was 10.8% (inactive) in test [1], -31.2% (inactive) in [3], -4.13% (inactive) in test [8] and -9.36% (inactive) in test [9]. Besides, the inhibition of aggregation in test [2] is -3% (inactive). For the same compound, the nuclei count in test [2] is 112%; in [3] it was 93.1%. Further, the fluorescence slope in test [4] was -0.392 (inactive). Further, the NADPH fluorescence slope in test [5] was -4.4e-05 (inactive). Further, the slope in test [6] was 0.00594 (inactive). Also, in [7], the compound was called inactive.
For `Cc1cc(C)cc(N2C(=O)C3C4C=CC(C4)C3C2=O)c1` (stereo not given), the cell count in test [1] is 643. The inhibition was -4.8% (inactive) in test [1], 28% (inactive) in test [3], 13.3% (inactive) in test [8] and 14.4% (inactive) in test [9]. Moreover, in test [2], the inhibition of aggregation was -4.9% (inactive). Besides, the nuclei count is 98.2% in [2] and 99.1% in test [3]. Further, in [4], the fluorescence slope was -0.451 (inactive). In test [5], the NADPH fluorescence slope was -4.1e-05 (inactive). Also, in test [6], the slope was 0.00599 (inactive). Moreover, in [7], the compound was classed as inactive.
As for `Cc1csc(NC(=O)Nc2cccc(Cl)c2)n1`, the cell count in test [1] amounted to 506. The inhibition in [1] was 1.8% (inactive); in test [3], -98.3% (inactive); in test [8] it was -37.7% (inactive); in [9], -119% (inactive). Moreover, in [2], the inhibition of aggregation is -3.3% (inactive). The nuclei count came to 97.5% in test [2] and 113% in test [3]. In [4], the fluorescence slope was -0.373 (inactive). Also, the NADPH fluorescence slope in test [5] was -3.7e-05 (inactive). In addition, the slope in test [6] was 0.00525 (inactive). Besides, in [7], the outcome is “active; weak signal in gallbladder only”.
`CC1CC(C)CN(c2nc3c(c(=O)[nH]c(=O)n3C)n2CCCSc2nc3ccccc3s2)C1` (stereo not given): the cell count in [1] turned out to be 383. Moreover, the inhibition is -4.3% (inactive) in test [1], -83.6% (inactive) in test [3], 10.4% (inactive) in test [8] and 11.5% (inactive) in test [9]. Moreover, the inhibition of aggregation in [2] was 33.6% (inactive). In addition, the nuclei count in [2] came to 97.2%; in [3], 107%. Besides, the fluorescence slope in test [4] was -0.445 (inactive). Besides, the NADPH fluorescence slope in test [5] is -5e-05 (inactive). Also, in [6], the slope was 0.00577 (inactive). Besides, the outcome in test [7] was inactive.
On to `NS(=O)(=O)c1ccc(NC(=O)CSc2nnc(Cc3cccs3)n2-c2ccccc2)cc1`, for which the cell count in [1] turned out to be 253. Also, the inhibition in [1] was -10.8% (inactive); in [3], -24.9% (inactive); in test [8] it was 17.4% (inactive); in test [9] it was 21.4% (inactive). Further, the inhibition of aggregation in test [2] was 7.5% (inactive). The nuclei count in test [2] is 73.5%; in [3], 100%. Besides, in test [4], the fluorescence slope was -0.45 (inactive). Besides, the NADPH fluorescence slope in test [5] is -4.3e-05 (inactive). Besides, the slope in [6] is 0.00519 (inactive). Besides, the call in [7] was inactive.
Consider `Cn1nc(C(C)(C)C)cc1C(=O)NCc1ccc(N2CCCC2=O)cc1`, for which, in [1], the cell count turned out to be 651. Moreover, the inhibition in test [1] is -10.6% (inactive); in [3], -11.3% (inactive); in test [8], 9.24% (inactive); in [9], -37.1% (inactive). Besides, the inhibition of aggregation in test [2] is -12.4% (inactive). For the same compound, the nuclei count in test [2] is 70.7%; in test [3], 107%. The fluorescence slope in test [4] is -0.456 (inactive). Besides, the NADPH fluorescence slope in test [5] was -9.7e-05 (inactive). Further, in [6], the slope is 0.00425 (inactive). Further, the outcome in test [7] is “inactive; toxic”.
On to `Cc1cc(=O)n2[nH]c(-c3ccc(Cl)cc3)cc2n1`, for which the cell count in [1] worked out at 540. The inhibition in test [1] was -2.9% (inactive); in [3], 46.6% (inactive); in [8] it was -16.8% (inactive); in [9] it was -40.2% (inactive). Further, the inhibition of aggregation in test [2] is 0% (inactive). Besides, the nuclei count in test [2] is 87.6%; in test [3], 69.3%. The fluorescence slope in test [4] was -0.42 (inactive). Besides, the NADPH fluorescence slope in [5] is -3.9e-05 (inactive). In addition, in test [6], the slope is 0.0052 (inactive). Further, the outcome in [7] was inactive.
`O=C(CSc1nc2cc(S(=O)(=O)N3CCOCC3)ccc2o1)NC1CCCc2ccccc21` (stereo not given): in test [1], the cell count is 571. In addition, the inhibition in [1] is -16.3% (inactive); in [3] it was 36.5% (inactive); in [8], 11.5% (inactive); in [9], 99.3% (active). In addition, the inhibition of aggregation in [2] was -7.6% (inactive). Moreover, the nuclei count turned out to be 89.9% in test [2] and 86.1% in test [3]. Further, the fluorescence slope in test [4] was -0.363 (inactive). Also, in test [5], the NADPH fluorescence slope was -8.5e-05 (inactive). In addition, the slope in test [6] is 0.00378 (inactive). Also, in test [7], the compound was classed as inactive.
